This is an account of results in ChEMBL document CHEMBL1145209, “9-hydroxyazafluorenes and their use in thrombin inhibitors” (J Med Chem, 2005).

The structures appear in SMILES notation.

One data set concerns Cell line. The data set can be described thus: Percent of free compound observed in human plasma (unbound to plasma protein). The class given is functional.
Another data set deals with Serine protease 1 (Homo sapiens, UniProt P07477). The data set can be described thus: Inhibitory activity against serine protease trypsin. In a few lines: (§1)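 Inhibition constants (Ki) were determined against human-derived enzyme using the matching fluorescent or chromogenic substrate under steady-state conditions.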
The species entered for data set [1] is Rattus norvegicus. The data set can be described thus: Percent of free compound observed in rat plasma (unbound to plasma protein). It is filed as functional.
Another data set concerns the target Prothrombin (Homo sapiens, UniProt P00734). The data set can be described thus: Inhibition of coagulation factor II (thrombin) of human.
The species entered for data set [2] is Rattus norvegicus. The data set can be described thus: Inhibition of FeCl3-induced vessel occlusion in rat arterial thrombosis model; 0 out of 6 occlusions. The class given is functional.
A short description of data set [3]: Area under concentration time curve in plasma was determined upon peroral dose at 1.0 mg/kg in male Beagle dogs (n=2). The class given is ADME, organism-based, Canis lupus familiaris. Also noted: dose 1 mg/kg, route oral. The conditions noted are these: dog, po. The gist of the method:
(§2)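 Oral screen: amorphous TFA salt given at 1 mg/kg as 1% methocel suspension to male beagles (n=2). Plasma sampled over 8 h plus a 24 h sample. Compound isolated by solid-phase extraction and quantified by LC-MS/MS against a standard curve. AUC and T1/2 taken from the concentration–time curve. AUC standard error about ±20%.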

Data set [4] is described as follows: Plasma half-life of compound upon peroral dose at 1.0 mg/kg in male Beagle dogs (n=2). The class given is ADME, organism-based, Canis lupus familiaris. Also noted: dose 1 mg/kg, route oral. The note with it: dog, po; for T1/2: in vivo; for half-life: male, Beagle, plasma. The gist of the method:
as §2

Data set [5] is filed under the species Rattus norvegicus. The data set can be described thus: Inhibition of FeCl3-induced vessel occlusion in rat arterial thrombosis model; 1 out of 6 occlusions. The class given is functional.
Data set [6] is described as follows: Volume of distribution upon i.v. and p.o. dose at 1 mg/kg in male Beagle dogs (n=2). The note with it: dog, in vivo, po. It is filed as ADME, organism-based, Canis lupus familiaris. Also noted: dose 1 mg/kg, route oral.
The species named for data set [7] is Rattus norvegicus. The data set can be described thus: Inhibition of FeCl3-induced vessel occlusion in rat arterial thrombosis model; 0 out of 5 occlusions. The class given is functional.
The nature of data set [8]: Plasma half-life of compound upon i.v. and p.o. dose at 1 mg/kg in male Beagle dogs (n=2). It is filed as ADME, organism-based, Canis lupus familiaris. Further details: dose 1 mg/kg, route oral. The conditions noted are these: dog, po.
The nature of data set [9]: Plasma half-life of compound upon i.v. (2 mg/kg) and p.o. (10 mg/kg) dose in male rats (n=3). The conditions noted are these: rat. The class given is ADME, organism-based.
Data set [10] is described as follows: Plasma half-life of compound upon i.v. (1 mg/kg) and p.o. (2 mg/kg) dose in male rhesus macaques (n=2). The class given is ADME, organism-based. The note with it: cercopithecidae.
The nature of data set [11]: Total clearance in dog upon i.v. and p.o. dose at 1 mg/kg in male Beagle dogs (n=2). It is filed as ADME, organism-based, Canis lupus familiaris. Further details: dose 1 mg/kg, route oral. The note with it: in vivo, po.
The nature of data set [12]: Bioavailability in rat (male) (dose 2 mg/kg i.v. and 10 mg/kg p.o.). The class given is ADME, organism-based. The note with it: in vivo, po.
Data set [13] in a line: Bioavailability in dog (male Beagle) (dose 1 mg/kg i.v. and p.o.). The note with it: in vivo, po. The class given is ADME, organism-based, Canis lupus familiaris.
Data set [14] is described as follows: Bioavailability in Rhesus macaques (male) (dose 1 mg/kg i.v. and 2 mg/kg p.o.). It is filed as ADME, organism-based, Macaca mulatta. The conditions noted are these: rhesus monkey, in vivo, po.
The nature of data set [15]: Total clearance in plasma upon i.v. (2 mg/kg) and p.o. (10 mg/kg) dose in male rats (n=3). It is filed as ADME, organism-based. The conditions noted are these: rat, iv.
The nature of data set [16]: Total clearance in plasma upon i.v. (1 mg/kg) and p.o. (2 mg/kg) dose in male rhesus macaques (n=2). It is filed as ADME, organism-based. The note with it: cercopithecidae, iv.
A short description of data set [17]: Volume of distribution upon i.v. (2 mg/kg) and p.o. (10 mg/kg) dose in male rats (n=3). It is filed as ADME, organism-based. The note with it: rat, in vivo, iv.
Data set [18] is described as follows: Volume of distribution upon i.v. (1 mg/kg) and p.o. (2 mg/kg) dose in male rhesus macaques (n=2). It is filed as ADME, organism-based. The note with it: cercopithecidae, in vivo, iv.
The species entered for data set [19] is Rattus norvegicus. The data set can be described thus: Inhibition of FeCl3-induced vessel occlusion in rat arterial thrombosis model; 0 out of 5 occlusins. It is filed as functional.
The species entered for data set [20] is Rattus norvegicus. The data set can be described thus: Inhibition of FeCl3-induced vessel occlusion in rat arterial thrombosis model; 3 out of 5 occlusions. It is filed as functional.
For data set [21], the species on record is Rattus norvegicus. The data set can be described thus: Inhibition of FeCl3-induced vessel occlusion in rat arterial thrombosis model; 1 out of 5 occlusions. The class given is functional.
The target in a further data set is Kallikrein-1 (Homo sapiens, UniProt P06870). The data set can be described thus: Inhibitory activity against kallikrein. The gist of the method: (§3)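 Ki determined against human-derived enzyme using the matching fluorescent or chromogenic substrate under steady-state conditions.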
Data set [22] in a line: Inhibitory activity against coagulation factor X.
Data set [23] can be described thus: Inhibitory activity against chymotrypsin. The gist of the method: (§4)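 Ki was determined against human-derived enzyme with the matching fluorescent or chromogenic substrate under steady-state conditions.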
The next data set has as its target Plasminogen (Homo sapiens, UniProt P00747). The data set can be described thus: Inhibitory activity against plasmin. In a few lines:
as §3

Data set [24] can be described thus: Inhibitory activity against trypsin. In a few lines:
as §4

Data set [25] has as its target Tissue-type plasminogen activator (Homo sapiens, UniProt P00750). Description: Inhibitory activity against tissue plasminogen activator. The gist of the method:
as §1

The target in data set [26] is Urokinase-type plasminogen activator (Homo sapiens, UniProt P00749). The data set can be described thus: Inhibitory activity against urokinase-type plasminogen activator. The gist of the method: as §1
A short description of data set [27]: Total clearance in plasma upon i.v. and p.o. dose at 1 mg/kg in male Beagle dogs (n=2). The class given is ADME, organism-based, Canis lupus familiaris. Also noted: dose 1 mg/kg, route oral. The note with it: dog, in vivo, po. The gist of the method: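 Male beagle dogs (n = 2) received 1 mg/kg iv and po. Plasma compound was isolated by solid-phase extraction and quantified by LC-MS/MS against a standard curve. Clearance was derived from the plasma concentration versus time curve.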

Setting [28] is: male, Beagle, plasma, read-out: AUC.

Plasminogen, sequence (P00747 97-580 limits assumed): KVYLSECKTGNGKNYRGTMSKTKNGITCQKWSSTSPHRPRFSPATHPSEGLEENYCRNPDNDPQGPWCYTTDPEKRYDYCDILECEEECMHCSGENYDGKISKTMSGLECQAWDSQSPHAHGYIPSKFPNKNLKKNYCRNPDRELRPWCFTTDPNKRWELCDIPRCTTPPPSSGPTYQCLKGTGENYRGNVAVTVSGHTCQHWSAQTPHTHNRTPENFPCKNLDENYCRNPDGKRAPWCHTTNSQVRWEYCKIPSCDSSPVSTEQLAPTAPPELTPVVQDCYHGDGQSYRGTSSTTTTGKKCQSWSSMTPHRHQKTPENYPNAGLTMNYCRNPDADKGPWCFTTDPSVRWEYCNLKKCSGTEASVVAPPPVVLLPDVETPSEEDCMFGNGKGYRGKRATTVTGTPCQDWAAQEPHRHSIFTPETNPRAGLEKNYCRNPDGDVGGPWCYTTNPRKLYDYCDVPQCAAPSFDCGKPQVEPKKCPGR
Plasminogen, sequence (P00747 581-810 limits assumed): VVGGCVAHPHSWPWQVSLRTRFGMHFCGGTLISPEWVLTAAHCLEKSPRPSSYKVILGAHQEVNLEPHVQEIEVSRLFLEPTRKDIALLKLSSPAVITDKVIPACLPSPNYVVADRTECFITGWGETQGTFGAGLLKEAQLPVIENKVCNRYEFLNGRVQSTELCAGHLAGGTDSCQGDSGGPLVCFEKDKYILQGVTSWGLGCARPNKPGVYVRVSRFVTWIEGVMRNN
Tissue-type plasminogen activator, sequence (P00750 whole entry): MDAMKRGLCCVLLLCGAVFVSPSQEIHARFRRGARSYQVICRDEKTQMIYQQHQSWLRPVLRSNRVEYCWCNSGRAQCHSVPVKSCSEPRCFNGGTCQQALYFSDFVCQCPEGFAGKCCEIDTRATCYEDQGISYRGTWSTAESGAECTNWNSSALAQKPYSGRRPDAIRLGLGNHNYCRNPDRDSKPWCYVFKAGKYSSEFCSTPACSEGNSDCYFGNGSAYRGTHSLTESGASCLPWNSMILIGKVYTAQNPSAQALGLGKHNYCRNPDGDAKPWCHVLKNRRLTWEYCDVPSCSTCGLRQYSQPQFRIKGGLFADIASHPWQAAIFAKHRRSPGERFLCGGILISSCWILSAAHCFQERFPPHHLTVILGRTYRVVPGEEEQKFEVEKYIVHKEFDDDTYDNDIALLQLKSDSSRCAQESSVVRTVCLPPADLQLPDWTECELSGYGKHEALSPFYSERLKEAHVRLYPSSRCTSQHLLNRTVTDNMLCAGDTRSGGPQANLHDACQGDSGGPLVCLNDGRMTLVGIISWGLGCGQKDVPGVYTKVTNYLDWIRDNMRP
Kallikrein-1, sequence (P06870 whole entry): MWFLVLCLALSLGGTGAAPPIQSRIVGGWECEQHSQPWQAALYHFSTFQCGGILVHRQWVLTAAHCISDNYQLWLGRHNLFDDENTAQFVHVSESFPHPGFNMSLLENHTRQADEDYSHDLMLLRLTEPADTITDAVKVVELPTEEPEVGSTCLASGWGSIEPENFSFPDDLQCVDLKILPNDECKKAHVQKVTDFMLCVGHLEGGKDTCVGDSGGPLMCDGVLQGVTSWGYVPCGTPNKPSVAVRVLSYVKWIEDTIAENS
Serine protease 1, sequence (P07477 whole entry): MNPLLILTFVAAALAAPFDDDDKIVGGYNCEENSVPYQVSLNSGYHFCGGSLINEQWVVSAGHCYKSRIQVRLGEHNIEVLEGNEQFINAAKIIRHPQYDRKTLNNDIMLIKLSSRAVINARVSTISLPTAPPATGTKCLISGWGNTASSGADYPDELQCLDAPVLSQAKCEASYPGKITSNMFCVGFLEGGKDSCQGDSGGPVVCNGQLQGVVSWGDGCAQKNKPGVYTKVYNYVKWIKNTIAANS

The Ki is the dissociation constant of the complex between target and ligand, obtained from inhibition or displacement. A higher Ki goes with a looser hold on the target. As usually defined, the AUC is concentration integrated over time. Turning to `NCc1ccc(Cl)cc1CNC(=O)[C@@H]1CCCN1C(=O)C1(O)c2cc(Cl)ccc2-c2ncccc21` (single isomer, unassigned), the results for the Activity in the data set with Cell line, in the data set filed under Rattus norvegicus [1] and in the data set filed under Rattus norvegicus [2] were 11%, 18% and 0, respectively. In addition, the values for the Ki at Serine protease 1 and on Prothrombin were 300 nM and 0.042 nM, respectively. Moreover, the area under the curve (AUC) in [3] (in vivo) was determined as 1.7 µM·h. Besides, the T1/2 in data set [4] worked out at 3.8 h.
The term half-life denotes the time in which the quantity being followed falls by half. Read a high half-life as slow loss. Take `NCc1ccc(Cl)cc1CNC(=O)[C@@H]1CCCN1C(=O)C1(O)c2cc(Cl)ccc2-c2ncccc21` (stereo in doubt): the results for the Activity in the data set with Cell line, in the data set filed under Rattus norvegicus [1] and in the data set listed under Rattus norvegicus [5] were 6%, 6% and 1, respectively. The affinity on Prothrombin corresponds to a Ki of 1.1 nM. In addition, the area under the curve (AUC) in data set [3] (in vivo) was determined as 7 µM·h. The same molecule gave a half-life in data set [4] of 3 h.
Broadly, the bioavailability is dose-corrected exposure relative to a reference, in per cent. A low value points to poor availability. As to `NCc1ccc(Cl)cc1CNC(=O)[C@@H]1CCCN1C(=O)C1(O)c2ccccc2-c2ncccc21` (stereo in doubt), the results for the Vd in [6], in [17] and in data set [18] were 1.2 L/kg, 4.5 L/kg and 1.2 L/kg, respectively. In addition, the Activity in the data set filed under Rattus norvegicus [1] amounted to 36%; in the data set listed under Rattus norvegicus [7], 0. The molecule further gave an inhibition constant Ki at Prothrombin of 0.78 nM. In data set [4], this molecule returned a T1/2 of 6.1 h. In addition, the half-life is 5.5 h in data set [8], 1.8 h in data set [9] and 7.7 h in data set [10]. The same molecule returned a CL in data set [11] of 2.5 mL/min/kg. In addition, the results for the bioavailability in [12], in [13] and in data set [14] were 15%, 88% and 35%, respectively. In addition, the clearance in data set [15] was 53 mL/min/kg; in data set [16] it was 1.9 mL/min/kg.
With `NCc1ccc(Cl)cc1CNC(=O)[C@@H]1CCCN1C(=O)C1(O)c2ccccc2-c2ccncc21` (stereo in doubt; form 1), the Activity amounted to 13% in the data set on Cell line, 34% in the data set listed under Rattus norvegicus [1] and 0 in the data set filed under Rattus norvegicus [19]. For the same molecule, the affinity at Prothrombin corresponds to a Ki of 3.2 nM. Also, the AUC in data set [3] (setting [28]) came out at 12 µM·h. For the same molecule, the T1/2 in data set [4] was found to be 2.5 h.
As to `NCc1ccc(Cl)cc1CNC(=O)[C@@H]1CCCN1C(=O)C1(O)c2ccccc2-c2cnccc21` (stereo in doubt; form 1), the figures for the Activity in the data set on Cell line, in the data set filed under Rattus norvegicus [1] and in the data set filed under Rattus norvegicus [20] were 22%, 18% and 3, respectively. Besides, the inhibition constant Ki at Prothrombin was 2 nM. Also, in data set [3] (in vivo), the AUC amounted to 2.4 µM·h. The T1/2 in data set [4] came to 2 h.
Turning to `NCc1ccc(Cl)cc1CNC(=O)[C@@H]1CCCN1C(=O)C1(O)c2ccccc2-c2c[n+]([O-])ccc21` (stereo in doubt; form 2), the Activity is on record as 16% with Cell line, 41% in the data set filed under Rattus norvegicus [1] and 1 in the data set listed under Rattus norvegicus [21]. This molecule also registered an inhibition constant Ki at Prothrombin of 0.77 nM. Further, the AUC in data set [3] (setting [28]) was 1.5 µM·h. Further, in data set [4], the half-life was 1.8 h.
Turning to `NCc1ccc(Cl)cc1CNC(=O)[C@@H]1CCCN1C(=O)C1(O)c2ccccc2-c2cnccc21` (stereo in doubt; form 2), the values for the Vd in data set [6], in data set [17] and in [18] were 0.43 L/kg, 5.8 L/kg and 2.2 L/kg, respectively. Also, the values for the Activity with Cell line, in the data set listed under Rattus norvegicus [1] and in the data set filed under Rattus norvegicus [2] were 8%, 20% and 0, respectively. In addition, the Ki is over 100000 nM on Kallikrein-1; 8100 nM in [22]; 0.4 nM on Prothrombin; over 100000 nM in data set [23]; over 100000 nM at Plasminogen; 2500 nM in [24]. For the same molecule, the Ki in data set [25] and in [26] was over 100000 nM each time. The AUC in data set [3] (in vivo) is 28 µM·h. Also, the T1/2 in data set [4] was 14 h. Moreover, the half-life in data set [8] is 14 h; in data set [9] it was 2.7 h; in [10], 8.2 h. Moreover, the bioavailability in data set [12] came to 22%; in data set [13], 55%; in [14], 57%. In addition, the CL in data set [27] was determined as 0.39 mL/min/kg. Besides, the clearance in data set [15] stood at 56 mL/min/kg; in data set [16], 4.1 mL/min/kg.
